Source: ChEMBL document CHEMBL1255307, “Role of the AheABC efflux pump in Aeromonas hydrophila intrinsic multidrug resistance” (2008)
Converted amounts (≈) assume the structure as drawn. Where a SMILES comes first, the peptide text is derived from it. Bridges are numbered along the chain shown (N, C = ends). [ ]: non-standard residue; d: D form. The star is where a group is joined. NMePhe(4-NMe2) = CN[C@@H](Cc1ccc(N(C)C)cc1)C(=O)O; Pip(4-oxo) = O=C1CCN[C@H](C(=O)O)C1; Picolinoyl(3-OH) = O=C(c1ncccc1O)*; Phg = N[C@H](C(=O)O)c1ccccc1; dAbu = CC[C@@H](N)C(=O)O

Experiments:
Assay type in all cases: functional
Escherichia coli [1] = assay: Antimicrobial activity against Escherichia coli TG1 harboring plasmid pEX19Gm by agar dilution method
In short: (§1)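 Agar dilution MICs on MH medium, final inoculum about 10^4 CFU per spot. Tested in A. hydrophila ATCC 7966T and E. coli TG1 strains (wild type, ΔaheB::kan or ΔacrAB), each carrying empty pEX19Gm or a pump-encoding plasmid (pEXAheABC, pUCAcrAB). Run at least in triplicate, mode value reported.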

Escherichia coli [2] = assay: Antimicrobial activity against acrAB-deficient Escherichia coli TG1 harboring plasmid pEX19Gm by agar dilution method; in short: as §1
[3] = (§2) Antimicrobial activity against aheB deficient kanamycin-resistant Aeromonas hydrophila subsp. hydrophila ATCC 7966 harboring plasmid pEX19Gm by agar dilution method; in short: as §1
[4] = (§3) Antimicrobial activity against Aeromonas hydrophila subsp. hydrophila ATCC 7966 harboring plasmid pEX19Gm by agar dilution method; in short: as §1
[5] = (§4) Antimicrobial activity against aheB deficient kanamycin-resistant Aeromonas hydrophila subsp. hydrophila ATCC 7966 harboring AheABC efflux pump by agar dilution method; in short: as §1
Escherichia coli [6] = assay: Antimicrobial activity against acrAB-deficient Escherichia coli TG1 harboring AcrAB efflux pump by agar dilution method; in short: as §1
[7] = (§5) Antimicrobial activity against aheB deficient kanamycin-resistant Aeromonas hydrophila subsp. hydrophila ATCC 7966 harboring plasmid pEX19Gm by agar dilution method in presence of 64 mg/L efflux pump inhibitor phenylalanine-arginine-beta-naphthylamide
[8] = (§6) Antimicrobial activity against Aeromonas hydrophila subsp. hydrophila ATCC 7966 harboring plasmid pEX19Gm by agar dilution method in presence of 64 mg/L efflux pump inhibitor phenylalanine-arginine-beta-naphthylamide
Escherichia coli [9] = assay: Antimicrobial activity against acrAB-deficient Escherichia coli TG1 harboring AheABC efflux pump by agar dilution method; in short: as §1
[10] = (§7) Antimicrobial activity against aheB-deficient kanamycin-resistant Aeromonas hydrophila subsp. hydrophila ATCC 7966 harboring AheABC efflux pump by agar dilution method in presence of 64 mg/L efflux pump inhibitor phenylalanine-arginine-beta-naphthylamide
[11] = system: Aeromonas hydrophila subsp. hydrophila ATCC 7966; assay: as §2; in short: as §1
[12] = system: Aeromonas hydrophila subsp. hydrophila ATCC 7966; assay: as §3; in short: as §1
[13] = system: Aeromonas hydrophila subsp. hydrophila ATCC 7966; assay: as §4; in short: as §1
[14] = system: Aeromonas hydrophila subsp. hydrophila ATCC 7966; assay: as §5
[15] = system: Aeromonas hydrophila subsp. hydrophila ATCC 7966; assay: as §6
[16] = system: Aeromonas hydrophila subsp. hydrophila ATCC 7966; assay: as §7

Row | Compound | MIC (Escherichia coli [1]) [µg/mL] | MIC (Escherichia coli [2]) [µg/mL] | MIC [3] [µg/mL] | MIC [4] [µg/mL] | MIC [5] [µg/mL] | MIC (Escherichia coli [6]) [µg/mL] | MIC [7] [µg/mL] | MIC [8] [µg/mL] | MIC (Escherichia coli [9]) [µg/mL] | MIC [10] [µg/mL] | MIC [11] [µg/mL] | MIC [12] [µg/mL] | MIC [13] [µg/mL] | MIC [14] [µg/mL] | MIC [15] [µg/mL] | MIC [16] [µg/mL]
1 | CCC[C@@H]1C[C@@H](C(=O)N[C@@H]([C@H]2O[C@H](SC)[C@H](O)[C@@H](O)[C@H]2O)[C@@H](C)O)N(C)C1 [LINCOMYCIN] | 1020 (≈ 2520 µM) | 64 (≈ 157 µM) | 64 (≈ 157 µM) | 128 (≈ 315 µM) | 256 (≈ 630 µM) | > 1020 | 64 | 128 | 512 (≈ 1260 µM) | 256 | – | – | – | – | – | –
2 | CC[C@H]1OC(=O)[C@H](C)[C@@H](O[C@H]2C[C@@](C)(OC)[C@@H](O)[C@H](C)O2)[C@H](C)[C@@H](O[C@@H]2O[C@H](C)C[C@H](N(C)C)[C@H]2O)[C@](C)(O)C[C@@H](C)C(=O)[C@H](C)[C@@H](O)[C@]1(C)O [ERYTHROMYCIN] | 64 (≈ 87.2 µM) | 1 (≈ 1.36 µM) | 8 (≈ 10.9 µM) | 16 (≈ 21.8 µM) | 64 (≈ 87.2 µM) | 128 (≈ 174 µM) | 1 | 2 | 32 (≈ 43.6 µM) | 2 | – | – | – | – | – | –
3 | CC[C@H]1NC(=O)[C@@H](NC(=O)c2ncccc2O)[C@@H](C)OC(=O)[C@H](c2ccccc2)NC(=O)[C@@H]2CC(=O)CCN2C(=O)[C@H](Cc2ccc(N(C)C)cc2)N(C)C(=O)[C@@H]2CCCN2C1=O [PRISTINAMYCIN 1A] ({Picolinoyl(3-OH)}-T[dAbu]P[NMePhe(4-NMe2)][Pip(4-oxo)][Phg]; ester 1-C) | 64 (≈ 73.8 µM) | 4 (≈ 4.61 µM) | 8 (≈ 9.23 µM) | 32 (≈ 36.9 µM) | 128 (≈ 148 µM) | 64 (≈ 73.8 µM) | 1 | 2 | 64 (≈ 73.8 µM) | 4 | – | – | – | – | – | –
4 | CC(=O)O[C@H]1C[C@@]2(C)[C@@H](C[C@@H](O)[C@H]3[C@@]4(C)CC[C@@H](O)[C@@H](C)[C@@H]4CC[C@@]32C)/C1=C(\CCC=C(C)C)C(=O)O [FUSIDIC ACID] | 512 (≈ 991 µM) | 2 (≈ 3.87 µM) | 64 (≈ 124 µM) | 128 (≈ 248 µM) | 256 (≈ 495 µM) | 512 (≈ 991 µM) | 1 | 2 | 128 (≈ 248 µM) | 8 | – | – | – | – | – | –
5 | CN(C)c1ccc(O)c2c1C[C@H]1C[C@H]3[C@H](N(C)C)C(O)=C(C(N)=O)C(=O)[C@@]3(O)C(O)=C1C2=O [MINOCYCLINE] | 1 (≈ 2.19 µM) | 0.12 (≈ 0.262 µM) | 0.4 (≈ 0.874 µM) | 1 (≈ 2.19 µM) | 2 (≈ 4.37 µM) | 2 (≈ 4.37 µM) | 0.25 | 0.5 | 1 (≈ 2.19 µM) | 1 | – | – | – | – | – | –
6 | CCN1CCN(C(=O)N[C@@H](C(=O)N[C@@H]2C(=O)N3C(C(=O)O)=C(CSc4nnnn4C)CS[C@H]23)c2ccc(O)cc2)C(=O)C1=O [CEFOPERAZONE] | 0.25 (≈ 0.387 µM) | 0.03 (≈ 0.0465 µM) | 0.06 (≈ 0.0929 µM) | 0.25 (≈ 0.387 µM) | 2 (≈ 3.1 µM) | 8 (≈ 12.4 µM) | 0.06 | 0.25 | 0.06 (≈ 0.0929 µM) | 2 | – | – | – | – | – | –
7 | CO[C@H]1/C=C/O[C@@]2(C)Oc3c(C)c(O)c4c(O)c(c(/C=N/N5CCN(C)CC5)c(O)c4c3C2=O)NC(=O)/C(C)=C\C=C\[C@H](C)[C@H](O)[C@@H](C)[C@@H](O)[C@@H](C)[C@H](OC(C)=O)[C@@H]1C [RIFAMPIN] | 16 (≈ 19.4 µM) | 8 (≈ 9.72 µM) | 1 (≈ 1.22 µM) | 2 (≈ 2.43 µM) | 4 (≈ 4.86 µM) | 16 (≈ 19.4 µM) | 0.03 | 0.06 | 8 (≈ 9.72 µM) | 0.12 | – | – | – | – | – | –
8 | CO/N=C(\C(=O)N[C@@H]1C(=O)N2C(C(=O)O)=C(COC(N)=O)CS[C@H]12)c1ccco1 [CEFUROXIME] | 4 (≈ 9.43 µM) | 0.5 (≈ 1.18 µM) | 0.25 (≈ 0.589 µM) | 1 (≈ 2.36 µM) | 4 (≈ 9.43 µM) | 8 (≈ 18.9 µM) | 0.25 | 1 | 2 (≈ 4.71 µM) | 4 | – | – | – | – | – | –
9 | TRIBUTYLSTANNANYL | > 1020 | 4 | – | – | – | > 1020 | – | – | 16 | – | 16 | 32 | 256 | 2 | 2 | 4
10 | CC[n+]1c(-c2ccccc2)c2cc(N)ccc2c2ccc(N)cc21.[Br-] [HOMIDIUM BROMIDE] | 512 | 2 | 64 | 128 | 512 | 512 | 64 | 128 | 64 | 512 | – | – | – | – | – | –
11 | CN(C)c1ccc2cc3ccc(N(C)C)cc3nc2c1 [ACRIDINE ORANGE] | > 1020 | 128 (≈ 482 µM) | 256 (≈ 965 µM) | 512 (≈ 1930 µM) | 1020 (≈ 3860 µM) | > 1020 | 128 | 256 | 256 (≈ 965 µM) | 256 | – | – | – | – | – | –
12 | COc1cc(Cc2cnc(N)nc2N)cc(OC)c1OC [TRIMETHOPRIM] | 0.2 (≈ 0.689 µM) | 0.05 (≈ 0.172 µM) | 8 (≈ 27.6 µM) | 16 (≈ 55.1 µM) | 32 (≈ 110 µM) | 0.05 (≈ 0.172 µM) | 4 | 8 | 0.05 (≈ 0.172 µM) | 16 | – | – | – | – | – | –
